From the EternaBench riboswitch data

Test system: MS2 coat protein
Assay: apparent Kd, MS2 coat protein; higher = weaker binding; RNA-MaP array; FMN 200 µM where present
Method in brief: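 Apparent Kd: the median of filtered binding-curve fits from single clusters. Designs were transcribed on Illumina sequencing-chip clusters by stalled E. coli RNA polymerase and titrated with SNAP-549-labelled MS2 coat protein from 0.7 or 1.5 nM, doubling to 3 µM, in 100 mM Tris-HCl pH 7.5, 80 mM KCl, 4 mM MgCl2, BSA, DTT, yeast tRNA and Tween-20. Each series ran without and then with constant ligand, and green signal was normalised to red-channel RNA signal and control-cluster median Fmax.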

[1] = designed as: OFF switch for flavin mononucleotide, no ligand
[2] = ligand present: flavin mononucleotide, designed as: OFF switch for flavin mononucleotide
[3] = designed as: ON switch for flavin mononucleotide, no ligand
[4] = ligand present: flavin mononucleotide, designed as: ON switch for flavin mononucleotide

Sequence: CCGCGGCGUGCAGGAUAUGUUACGAUACCUCGGACAGAAGGGCACAUGAGGAUCACCCAUGUAAUAUAUAUGGAACAUAUAUAG
- apparent Kd [1]: 33.8 nM
- apparent Kd [2]: 53.3 nM

Sequence: CCGGAAAUAGAGGAUAUAGGAGUCGAUAGACUCCUAGAAGGCUAUACAUGAGGAUCACCCAUGUGUCCUACCGG
- apparent Kd [1]: 17.4 nM
- apparent Kd [2]: 39.6 nM

Sequence: CCGGAACAUGAGGAUCACCCAUGUGAGGAUAUCGUACGUUCGUCGAUAGACGAUCGUACGAGAAGGCACGCCGG
- apparent Kd [1]: 18.2 nM
- apparent Kd [2]: 17.3 nM

Sequence: CCGGAAGUAGAGGAUAUCGUAUCGGAUACGAUACGAGAAGGCUAUACAUGAGGAUCACCCAUGUGUCCUACCGG
- apparent Kd [1]: 24.6 nM
- apparent Kd [2]: 33.3 nM

Sequence: CCGGGCUAGGAGAAGGGCUAGAGUGUGAUAUAUUUGCCCGCGAGCACAUGAGGAUCACCCAUGUAGCAGGAUAUCCAAGCCGAU
- apparent Kd [1]: 7.33 nM
- apparent Kd [2]: 18 nM

Sequence: CCGUUACAUGAGGAUCACCCAUGUGAGGAUAUCGGUGUGACUGGCAGCGUGCGGGACUCGAGAAGGCGCUUGGC
- apparent Kd [1]: 48.5 nM
- apparent Kd [2]: 48.4 nM

Sequence: CCUAAACAUGAGGAUCACCCAUGUGAGGAUAUGAUGCAGCAGUGGUCUACGCUGUGCAUCAGAAGGUACAUGGU
- apparent Kd [1]: 80.8 nM
- apparent Kd [2]: 120 nM

Sequence: CCUAAGGAGGCAGGAUAUAGUGUGGUGGCCGGGCUCCCACGGCGAGCGGCACUAGAAGGGUCACUACAUGAGGAUCACCCAUGU
- apparent Kd [3]: 73.3 nM
- apparent Kd [4]: 30 nM

Sequence: CCUACCUUCACAGGAUAUGCUAUCCUUUGGGUAGCAGAAGGGUGAUAACAUGAGGAUCACCCAUGUGGUAGGCCCGGUGACGGG
- apparent Kd [3]: 1300 nM
- apparent Kd [4]: 105 nM

Sequence: CCUAGACAUGAGGAUCACCCAUGUGAGGAUAUGAUGCGAUCGUCGAAAGACGAUAGCAUCAGAAGGCACAUAUG
- apparent Kd [1]: 34.4 nM
- apparent Kd [2]: 109 nM

Sequence: CCUAUGUGAGGAUAUGUCUGGUCUUCUUUUAUUUUUUACAGACAGAAGGCACAUGAGGAUCACCCAUGUCAGAC
- apparent Kd [1]: 23.2 nM
- apparent Kd [2]: 64.7 nM

Sequence: CCUCAGUCAGGAUAUAUCGCACCCAUGAAGUACAUAGGUUCAUAGAAGGGACAUGAGGAUCACCCAUGUCUAGA
- apparent Kd [1]: 22 nM
- apparent Kd [2]: 57 nM

Sequence: CCUCCACAUGAGGAUCACCCAUGUCAGGAUAUCGUGUGCGCGUUUUCGGUCUUUCGCGCGAGAAGGGACGACUG
- apparent Kd [1]: 27.3 nM
- apparent Kd [2]: 28.4 nM

Sequence: CCUCCACAUUAGGAUAUCGUCACAGAAAUGUGACGAGAAGGAAUGACAUGAGGAUCACCCAUGUUAUCGUGAUG
- apparent Kd [1]: 21.2 nM
- apparent Kd [2]: 54.9 nM

Sequence: CCUCUACAUGAGGAUCACCCAUGUGAGGAUAUCUCGGAGCAGCCACUUAAAGCACUCCAGAGAAGGCACGUGUA
- apparent Kd [1]: 15.3 nM
- apparent Kd [2]: 22.8 nM

Sequence: CCUGGUUGGUAAGGAUAUCCUACACUAUUCUGACCCGUGCAAGCUACAUGAGGAUCACCCAUGUGGGAGAAGGUGCGUCAACGU
- apparent Kd [1]: 12.8 nM
- apparent Kd [2]: 12 nM

Sequence: CCUGUCGCAUGAGGAUAUGGUCAGCUUUGCUGACCAGAAGGCAUGUCGAUAGACAUGAGGAUCACCCAUGUAGUAAAGACAGGA
- apparent Kd [3]: 831 nM
- apparent Kd [4]: 57.3 nM

Sequence: CCUUUGUCAGGAUAUCAGAACGCGCUCGUAGGGAGCGCGAAUGAGAAGGGACAUGAGGAUCACCCAUGUAAAGA
- apparent Kd [1]: 94.7 nM
- apparent Kd [2]: 492 nM

Sequence: CCUUUUGUAUAAGGAUAUGUAACAAGGUAUAGAUUGGUAGGAUUUGUGCUUACAGAAGGUAUACAUGAGGAUCACCCAUGUCGA
- apparent Kd [1]: 23.1 nM
- apparent Kd [2]: 59.5 nM

Sequence: CGAAGUAGCACAGGAUAUCAUACAUGAGGAUCACCCAUGUCAAGAAACAAAUGAGAAGGGUGCAGGCGGUGUUGGAGCUGUUGC
- apparent Kd [3]: 99.4 nM
- apparent Kd [4]: 14.1 nM

Sequence: CGACACAUGAGGGUCUCCCAUGACAUGAGGAUCACCCAUGUGCAGGAUAUACGUGUGAUGGUAUAGUAGAAGGGCACUCUAUGC
- apparent Kd [1]: 368 nM
- apparent Kd [2]: 392 nM

Sequence: CGACACCACACAGGAUAUGCUGGACUUUGUCCAGCAGAAGGGUGUAAACAUGAGGAUCACCCAUGUAUGGUGUCGAAAUUUAAU
- apparent Kd [3]: 382 nM
- apparent Kd [4]: 21.1 nM

Sequence: CGAGAUACGCUCGACCGAAAGGUACAUGAGGAUCACCCAUGUAGAAGGCGAUCCGCAACUCGGAUUGAGGAUAUAUACUACACA
- apparent Kd [1]: 31.8 nM
- apparent Kd [2]: 24.4 nM

Sequence: CGAGUGUAAGGAUAUUCGGCGCCAGGGAACAACCUAGCGUAGAAGAAGGUACAUGAGGAUCACCCAUGUGGUUA
- apparent Kd [1]: 269 nM
- apparent Kd [2]: 22.4 nM

Sequence: CGAUCGUGUAGAGGAUAUGUUAAACAUGAGGAUCACCCAUGUAAGGUAGAAAUUUUUAUAAACAUACAGAAGGCUACACGAUCG
- apparent Kd [1]: 7.32 nM
- apparent Kd [2]: 5.15 nM

Sequence: CGAUGUUAUGCAGGAUAUCUCUCUUGAAUGCGGAGAGAAGGGCAUAGGGAGACAUACGCCUUAUUACAUGAGGAUCACCCAUGU
- apparent Kd [1]: 9.02 nM
- apparent Kd [2]: 7.92 nM

Sequence: CGAUGUUAUGUCAGGAUAUGCGUUGCGAAAGCGAUGCAGAAGGGACAUGAGGAUCACCCAUGUCCUAACCAUCG
- apparent Kd [1]: 12.3 nM
- apparent Kd [2]: 22.6 nM

Sequence: CGAUUACGAGGAUAUUAUGGCCUCGACAUGAGGAUCACCCAUGUACAAACAUGAAUACCUUGAGAAGGCGUAGAGC
- apparent Kd [1]: 67.7 nM
- apparent Kd [2]: 67.3 nM

Sequence: CGCAAAGAUGGGUUUAAUGGAGCAUAGGAUAUGCUUGUACAUGAGGAUCACCCAUGUAAUAUUGUGCAGAAGGGUGCAUUUGCG
- apparent Kd [3]: 293 nM
- apparent Kd [4]: 74.3 nM

Sequence: CGCAACAUACAGAAGGAGUAAAGGAGAAGUGUACUAGGAUAUGUUAACAUGAGGAUCACCCAUGUCGUUUGGGAUUUUGUUGCG
- apparent Kd [1]: 383 nM
- apparent Kd [2]: 99.3 nM

Sequence: CGCAACUCAGAUCUUUUUAACAUGAGGAUCACCCAUGUAUUGAGAAGGAGGAAGAAGAGAGAUUCCUAGGAUAUCAGAGUUGCG
- apparent Kd [1]: 5.4 nM
- apparent Kd [2]: 6.14 nM

Sequence: CGCAAGUCAGGAUAUUCGACUGGUAAAUCUGUGGAUCAGUAGGAGAAGGGACAUGAGGAUCACCCAUGUUUGUA
- apparent Kd [1]: 29.5 nM
- apparent Kd [2]: 35.9 nM

Sequence: CGCAAUGAUGGUAGUAAUAGAGCAUAGGAUAUGCUUGUACAUGAGGAUCACCCAUGUUAUAUUUUGCAGAAGGGUGUAAUUGCG
- apparent Kd [3]: 309 nM
- apparent Kd [4]: 159 nM

Sequence: CGCACUAUACAUGAGGAUCACCCAUGUUAAUAUGAGGUAGUCAGAAGGCAUUGUAUGAGAUAUUAUGAGGAUAUGAUUAGUGCG
- apparent Kd [3]: 226 nM
- apparent Kd [4]: 41.4 nM

Sequence: CGCACUGAUAGAGGAUAUGUUUAACAUGAGGAUCACCCAUGUGUACAAGUAUCAAUAUUUAUGUAACAGAAGGCUAUUAGUGCG
- apparent Kd [1]: 5.77 nM
- apparent Kd [2]: 5.47 nM

Sequence: CGCACUUAGCGAGGAUAUGUAAAACAUGAGGAUCACCCAUGUGAUUUAGCUCCAAUUUUAAUGACACAGAAGGCGCUUAGUGCG
- apparent Kd [1]: 22.2 nM
- apparent Kd [2]: 15.8 nM

Sequence: CGCCGACAUGAGGAUCACCCAUGUCACAACUGGUCAGGAUAUGGUAUGAAAUGGCUAUUGCCAGAAGGGACCUCAG
- apparent Kd [3]: 40.9 nM
- apparent Kd [4]: 20.4 nM

Sequence: CGCUAAUAAAUAGUAAUAAUUGUACAGGAUAUGUUACAUGAGGAUCACCCAUGUAUUGGGUUUAAACAGAAGGGUAUAUUAGCG
- apparent Kd [1]: 261 nM
- apparent Kd [2]: 126 nM

Sequence: CGCUACUACCAGAAGGACAUGAGGAUCACCCAUGUAGGAUAUGGGUUACAAGUACCAGUGUAAAGAAACUACGCUACGUAUGCG
- apparent Kd [3]: 36.6 nM
- apparent Kd [4]: 7.84 nM

Sequence: CGCUACUACCAGAAGGACAUGAGGAUCACCCAUGUAGGAUAUGGGUUACAAGUACCAGUGUAAAGAAACUACGCUACGUUUGCG
- apparent Kd [3]: 47.2 nM
- apparent Kd [4]: 7.79 nM

Sequence: CGCUGUCACGCAGGAUAUGCAUUGGAUUCCAAUGCAGAAGGGCGAUUACAUGAGGAUCACCCAUGUGUUGACAGUGAAGAAGAG
- apparent Kd [3]: 1250 nM
- apparent Kd [4]: 76.3 nM

Sequence: CGGAGGUCAGGAUAUGCAUGGCGGGACUUGCGUCGUGGCGUGCAGAAGGGACAUGAGGAUCACCCAUGUGGAGU
- apparent Kd [1]: 147 nM
- apparent Kd [2]: 216 nM

Sequence: CGGAUCGCAUGAGGAUAUGGUCAGCUUUGCUGACCAGAAGGCAUGUCAUAAGACAUGAGGAUCACCCAUGUAGUUAAGAUCCGA
- apparent Kd [3]: 576 nM
- apparent Kd [4]: 46.3 nM

Sequence: CGGCCGCUACGCCGGCUCGACGCACAGGAUAUGCUGUUACAUGAGGAUCACCCAUGUGGCCAUGAGCAGAAGGGUGAUUCGCGA
- apparent Kd [3]: 48.9 nM
- apparent Kd [4]: 30.9 nM

Sequence: CGGGAGCCGAAGGGCGAAAGCCCACAUGAGGAUCACCCAUGUAGAAGGCGGGCCGCAACGCGGCCCGAGGAUAUACAGGCUCCA
- apparent Kd [1]: 5.99 nM
- apparent Kd [2]: 10.5 nM

Sequence: CGGGCGCCGAAGGGCGAAAGCCCACAUGAGGAUCACCCAUGUAGAAGGAGGGAAGAAACCAAAACCUAGGAUAUACAGGCGCCC
- apparent Kd [1]: 7.9 nM
- apparent Kd [2]: 10.2 nM

Sequence: CGGGCGCGAGGAUAUACAUGAGGAUCACCCAUGUAGUGGGUUUGUUUCGGGCUUGCGUGUAGAAGGUGUGUUUG
- apparent Kd [1]: 217 nM
- apparent Kd [2]: 172 nM

Sequence: CGGGCGGGAGGAUAUGCGUGGUUUGUUCUCGUUUGGUGUCUACAUGAGGAUCACCCAUGUAGAAGGCUUGUUUG
- apparent Kd [1]: 13.6 nM
- apparent Kd [2]: 15.8 nM

Sequence: CGGGUCUGAGGAUAUCCAUCUUCAUACAUGAGGAUCACCCAUGUUUACCCUUGGGUUCCCGGAGAAGGCAGUUUUC
- apparent Kd [1]: 60.9 nM
- apparent Kd [2]: 56.4 nM

Sequence: CGGUACUGAGGAUAUACAUGAGGAUCACCCAUGUGUUCUAGCUAGCGUACUGGCAUUUGUAGAAGGCGGUGCUG
- apparent Kd [1]: 15 nM
- apparent Kd [2]: 56.4 nM

Sequence: CGGUGACGUGUAGGAUAUGGAGGUGGGUUUUGGCCAGAAGGACAUGAGGAUCACCCAUGUGGUAGAGGGUUGGCGGCUGCCCGU
- apparent Kd [1]: 19.7 nM
- apparent Kd [2]: 18.9 nM

Sequence: CGGUGACGUGUAGGAUAUGGCGCUGGGUUUUGCCCAGAAGGACAUGAGGAUCACCCAUGUGGUAGAGGGCUGGCGGCCGCCCGC
- apparent Kd [1]: 29.4 nM
- apparent Kd [2]: 29.2 nM

Sequence: CGGUGACGUGUAGGAUAUGGCGCUGGGUUUUGGCCAGAAGGACAUGAGGAUCACCCAUGUGGUAGAGGGCUGGCGGCCGCCCGU
- apparent Kd [2]: 108 nM

Sequence: CGUAACUACAUAGGAUAUUGAUACAUGAGGAUCACCCAUGUUAUAGGGAUUAGUUUAAUAUUAAGCAAGAAGGAUGAAGUUACG
- apparent Kd [3]: 18.6 nM
- apparent Kd [4]: 12.4 nM

Sequence: CGUAAGAUGCAGAAGGUGUUAGCUAGAGCUACGACAUGAGGAUCACCCAUGUACUAGAAACAGUACAAGGAUAUGCAUCUUACA
- apparent Kd [3]: 17.3 nM
- apparent Kd [4]: 5.75 nM
